Measurements collected from several papers.
Compare with care: the assays were run in different laboratories.
Observed: cell growth or viability

SMILES | cell line | technique | time | IC50 [µM]
COc1ccc(O)c(/C=N/c2nc(Oc3ccccc3)nn2-c2ccc(C(=O)O)cc2)c1 | RPE-1 | MTT | – | 33.1
O=C(Nc1cc(OCCN2CCCC2)c2ccccc2n1)c1cc(Cl)cc(C(=O)Nc2cc(OCCN3CCCC3)c3ccccc3n2)n1 | U2OS | ATP luminescence | 72 h | 2.3
CC(C)[C@H](N)C(=O)N1CCC[C@H]1B(O)O | HEL | ATP luminescence | 48 h | > 60
Cc1ccc(C(=O)Nc2ccc(Oc3cc4cnn(C)c4cc3-c3cn[nH]c3)c(F)c2)c(=O)n1-c1ccc(F)cc1 | Hs746T | ATP luminescence | – | 0.034
CC(C)C[C@H](NC(=O)[C@H](Cc1ccccc1)NC(=O)c1cnccn1)B(O)O | SK-N-SH | ATP luminescence | – | 0.008
N[C@@H](CC(=O)N1CCN(C(c2ccc(F)cc2)c2ccc(F)cc2)CC1)C(=O)N1Cc2ccccc2C1 | SKM-1 | ATP luminescence | 48 h | 0.346
COc1cc(Nc2nccc(-c3cnn4nc(OC)ccc34)n2)cc(C(F)(F)F)c1 | RL95-2 | ATP luminescence | – | 1
NCCCOc1cc(NC(=O)c2cccc(C(=O)Nc3cc(OCCCN)c4ccccc4n3)n2)nc2ccccc12 | U2OS | ATP luminescence | 72 h | 1.5
CSc1nc(NC(=S)NCCc2ccccc2)n(-c2ccc(C(=O)O)cc2)n1 | RPE-1 | MTT | – | 28.3
COc1cc(-c2ncn(/C=C\C(=O)OC(C)C)n2)cc(C(F)(F)F)c1 | NB-4 | – | 72 h | 0.169
CN(C)CCCOc1cc(NC(=O)c2cccc(C(=O)Nc3cc(OCCCN(C)C)c4ccccc4n3)n2)nc2ccccc12 | U2OS | ATP luminescence | 72 h | 2.1
Cc1ccc(O)c(/C=N/c2nc(Oc3ccccc3)nn2-c2ccc(C(=O)O)cc2)c1 | RPE-1 | MTT | – | 33.7
Nc1ncc(-c2cnn(C3CCNCC3)c2)cc1-c1nnc(CC2CC2)o1 | NB-4 | trypan blue | 72 h | 0.846
CC(=O)c1ccc(O)cn1 | Hepa-1c1c7 | crystal violet | 48 h | > 100
CC[C@@H](C)[C@H](N)C(=O)N1Cc2ccccc2C1 | HEL | ATP luminescence | 48 h | > 60
CS(=O)(=O)c1nc(N)n(-c2ccc(C(=O)O)cc2)n1 | RPE-1 | MTT | – | 34.2
CN1c2ccccc2C(=O)N2[C@H](C(=O)Nc3ccc(C(=O)Nc4ccccc4N)cc3)Cc3c([nH]c4ccccc34)[C@@H]12 | HEL | – | – | 0.66
NCCCOc1cc(NC(=O)c2cc(OCCN)cc(C(=O)Nc3cc(OCCCN)c4ccccc4n3)n2)nc2ccccc12 | U2OS | ATP luminescence | 72 h | 14.1
CC1=CC(C)(C)N(Cc2ccccc2)c2ccc(O)cc21 | PLC5 | MTT | 72 h | 11
COc1cc(C(=O)Nc2cc(OC)c3ccccc3n2)nc(C(=O)Nc2cc(OC)c3ccccc3n2)c1 | U2OS | ATP luminescence | 72 h | > 40
CSc1nc(/N=C/c2cc([N+](=O)[O-])ccc2O)n(-c2ccc(C(=O)O)cc2)n1 | RPE-1 | MTT | – | 24
O=C(Nc1cc(OCCN2CCCC2)c2ccccc2n1)c1cc(OCc2ccc(F)cc2)cc(C(=O)Nc2cc(OCCN3CCCC3)c3ccccc3n2)n1 | U2OS | ATP luminescence | 72 h | 5.8
CSc1nc(/N=C/c2cccc(O)c2)n(-c2ccc(C(=O)O)cc2)n1 | RPE-1 | MTT | – | 34.6
